Reference: ChEMBL document CHEMBL4373659, “Synthetic studies on the reverse antibiotic natural products, the nybomycins” (2019)
Activity calls are given as the source filed them. The calls are words filed in the database; no cut-off is given here.

Columns and labels:
Staphylococcus aureus [1] = assay: Antibacterial activity against fluoroquinolone sensitive Staphylococcus aureus SH1000 assessed as zone of inhibition at 1 mmol after 24 hrs Kirby-Bauer disc diffusion method; assay type: functional
How it was run: (§1)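 Compounds dissolved in CHCl3 as 1 mmol or 10 mmol solutions; 20 µL loaded per sterile 6 mm paper disc and dried 30 min at 37 °C; 7 discs per concentration. Single colony grown in Mueller-Hinton broth with aeration for 6 h at 37 °C, diluted in PBS to 0.5 McFarland, then swabbed in three directions onto Mueller-Hinton agar. Discs applied; incubated 24 h at 37 °C.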

Staphylococcus aureus [2] = assay: Antibacterial activity against fluoroquinolone sensitive Staphylococcus aureus SH1000 assessed as zone of inhibition at 10 mmol after 24 hrs Kirby-Bauer disc diffusion method; assay type: functional
How it was run: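 Discs: 6 mm autoclaved paper discs each loaded with 20 μL of compound in CHCl3 (1 or 10 mmol solutions), dried 30 min at 37 °C; 7 discs per compound per level. Inoculum: single colony grown 6 h at 37 °C with aeration in Mueller-Hinton broth, diluted with PBS to 0.5 McFarland, swabbed three directions onto Mueller-Hinton agar. Plates incubated 24 h at 37 °C.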

Staphylococcus aureus [3] = assay: Antibacterial activity against fluoroquinolone resistant Staphylococcus aureus USA300 JE2 assessed as zone of inhibition at 1 mmol after 24 hrs Kirby-Bauer disc diffusion method; assay type: functional; how it was run: as §1
Staphylococcus aureus [4] = assay: Antibacterial activity against fluoroquinolone resistant Staphylococcus aureus USA300 JE2 assessed as zone of inhibition at 10 mmol after 24 hrs Kirby-Bauer disc diffusion method; assay type: functional; how it was run: as §1
Staphylococcus aureus [5] = assay: Antibacterial activity against fluoroquinolone sensitive Staphylococcus aureus SH1000 at 32 mmol after 24 hrs Kirby-Bauer disc diffusion method; assay type: functional, organism-based
Staphylococcus aureus [6] = assay: Antibacterial activity against fluoroquinolone resistant Staphylococcus aureus USA300 JE2 at 32 mmol after 24 hrs Kirby-Bauer disc diffusion method; assay type: functional, organism-based

Structure (SMILES) | inhibition zone (IZ) (Staphylococcus aureus [1]) | inhibition zone (IZ) (Staphylococcus aureus [2]) | inhibition zone (IZ) (Staphylococcus aureus [3]) | inhibition zone (IZ) (Staphylococcus aureus [4]) | Activity (Staphylococcus aureus [5]) | Activity (Staphylococcus aureus [6])
CCOc1cc(C)c2cc3c(C)cc(=O)n4c3c(c2n1)OCC4 | 0 cm | 0 cm | 0 cm | 1 cm | – | –
CCOc1cc(C)c2cc3c(C)cc(=O)n4c3c(c2n1)OC4 | 0 cm | 0 cm | 0 cm | 0 cm | inactive | inactive
CCn1c(=O)cc(C)c2cc3c(C)cc(=O)n4c3c(c21)OCCC4 | 0 cm | 2.3 cm | 0 cm | 2.7 cm | – | –
CCn1c(=O)cc(C)c2cc3c(C)cc(=O)n4c3c(c21)OC4 | 0 cm | 1.8 cm | 1.4 cm | 2.9 cm | – | –
O=C(O)c1cn(C2CC2)c2cc(N3CCNCC3)c(F)cc2c1=O [CIPROFLOXACIN] | 1.8 cm | 3.1 cm | 0 cm | 1.2 cm | – | –
CCOc1cc(C)c2cc3c(C)cc(=O)n4c3c(c2n1)OCCC4 | 0 cm | 0 cm | 0 cm | 0 cm | – | –
CCn1c(=O)cc(C)c2cc3c(C)cc(=O)n4c3c(c21)OCC4 | 0 cm | 2.2 cm | 1.8 cm | 3.2 cm | – | –
